According to PubChem BioAssay AID743238 (Broad Institute, 2013):
Values joined by “and” are separate entries in the source; they are usually repeats but may differ in a detail not shown here. Identical values can stand only once. Hit rate of the full screen: of about 360,000 compounds, about 200 (0.056%) were called active.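 Rule for the calls: active = mean normalized replicate activation at least 10% and every replicate at or above 10%; inconclusive = only one of the two criteria met; inactive = mean below 10% and not all replicates reach 10%.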 For the sample, actives were picked, then their nearest neighbours and some compounds at random.

Test: Xi reactivation inducers in mouse fibroblasts – imaging, XiGFP fibroblasts, GFP high-content imaging, set 2, primary screen (AID 743238);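 note: 0% = median of on-plate neutral control wells and 100% = ellipticine 6 µM median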
Conditions: % GFP-positive cells imaging, 3 d, at 7.58 µM, stronger effect = higher value, cells co-treated with 5-aza-dC sensitizer, scaled so ellipticine positive control = 100%
Outline: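 material = 68-5-11 XiGFP fibroblast line | medium = DMEM plus 5-aza-dC sensitizer | schedule = 3 days compound exposure | benchmarks = positive control ellipticine, 6 µM final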
For `C[C@H](NC(=O)C[C@H]1C=C[C@@H](NC(=O)C2CCOCC2)[C@@H](CO)O1)c1ccccc1`, the activation was 0.456% (inactive).
In the case of `C[C@@H]1CN([C@@H](C)CO)C(=O)c2cc(NS(=O)(=O)c3ccc(F)cc3)ccc2O[C@@H]1CN(C)C(=O)NC1CCCCC1`, the activation is reported as 0.0955% (inactive).
In the case of `N#CC1(Nc2ccc3c4c(cccc24)CC3)CCCCC1`, the activation is reported as 40% (active).
With `O=C(NCCc1c[nH]c2ccccc12)c1cc2ccccc2oc1=O` the activation was -0.0325% (inactive).
With `COc1ccc(NC(=O)N(C)C[C@@H]2OCCCC[C@H](C)Oc3ccc(NS(=O)(=O)c4c(C)noc4C)cc3C(=O)N([C@@H](C)CO)C[C@@H]2C)cc1` the activation was 0.115% (inactive).
For `Cc1ccc(-c2ccc([C@H]3[C@H]4CN(S(=O)(=O)c5cccc(F)c5)CC(=O)N4[C@H]3CO)cc2)cc1`, the activation was 0.287% (inactive).
In the case of `O=C(NC(Cc1ccc(O)cc1)C(=O)O)/C(=C/c1ccccc1)NC(=O)c1ccccc1` (configuration not stated), the activation is reported as 0.249% (inactive).
In the case of `CC(C)NC(=O)N(C)C[C@@H]1Oc2c(cccc2N(C)C)C(=O)N([C@H](C)CO)C[C@@H]1C`, the activation is reported as 0.155% (inactive).
For `CN1C(=O)c2cc(NC(=O)c3cccc(F)c3)ccc2OC[C@@H]2O[C@@H](CC(=O)NCC3CCCCC3)CC[C@H]21`, the activation was -0.045% (inactive) and -0.023% (inactive).
In the case of `C[C@H](CO)N1C[C@H](C)[C@@H](CN(C)Cc2cccnc2)Oc2ncc(/C=C/c3ccccc3)cc2C1=O`, the activation is reported as -0.672% (inactive).
For `CNC[C@@H]1Oc2ccc(NC(=O)C3CCCCC3)cc2C(=O)N([C@@H](C)CO)C[C@H]1C`, the activation was -1.11% (inactive).
In the case of `CCC(=O)Nc1ccc2c(c1)C(=O)N(C)C[C@H](OC)[C@H](C)CN(C(=O)c1ccccc1F)[C@@H](C)CO2`, the activation is reported as 0.375% (inactive).
With `CN(C)CCCNC(=O)C[C@@H]1C=C[C@H](NC(=O)c2ccccc2F)[C@H](CO)O1` the activation was -0.107% (inactive).
With `N#CC1(Nc2ccc(-c3ccc(Cl)cc3)cc2)CCCC1` the activation was -0.0155% (inactive).
For `N#C/C(=C/c1ccc(N2CCCCC2)o1)C(=O)NCCc1c[nH]c2ccccc12`, the activation was 119% (active).
For `O=C(C[C@H]1C=C[C@@H](NC(=O)CC2CC2)[C@H](CO)O1)NCc1ccc(-c2ccccc2)cc1`, the activation was 0.158% (inactive).
In the case of `O=C([C@@H]1[C@@H](CO)[C@@H]2Cn3c(ccc(-c4cncnc4)c3=O)[C@@H]2N1C(=O)C1CCC1)N1CCCCC1`, the activation is reported as 0.322% (inactive).
For `CN1C(=O)c2cc(NC(=O)c3ccc(Cl)cc3)ccc2OC[C@H]2O[C@H](CC(=O)O)CC[C@H]21`, the activation was 0.521% (inactive).
For `C[C@H]1CCCCO[C@H](CN(C)C(=O)Nc2ccc(F)cc2)[C@@H](C)CN([C@@H](C)CO)C(=O)c2cc(NC(=O)CCC(F)(F)F)ccc2O1`, the activation was -0.105% (inactive).
In the case of `COc1ccc(S(=O)(=O)N(C)C[C@@H]2Oc3ccc(NC(=O)Cc4ccccc4)cc3CC(=O)N([C@@H](C)CO)C[C@H]2C)cc1`, the activation is reported as -0.0685% (inactive).
With `O=C(C1CCCC1)N1CC(=O)N2[C@@H](CO)[C@@H](c3ccc(-c4cccnc4)cc3)[C@@H]2C1` the activation was 0.207% (inactive).
With `C[C@@H]1CCCCO[C@@H](CN(C)C(=O)CCCN(C)C)[C@@H](C)CN([C@H](C)CO)C(=O)c2cc(NC(=O)Nc3ccc(F)cc3)ccc2O1` the activation was 0.229% (inactive).
In the case of `O=C(C[C@@H]1C=C[C@H](NC(=O)Nc2ccccc2F)[C@H](CO)O1)NCc1ccc(F)cc1`, the activation is reported as 0.215% (inactive).
For `O=C(C[C@@H]1CC[C@@H](NC(=O)C2CCOCC2)[C@H](CO)O1)NCC1CC1`, the activation was -0.115% (inactive).
For `C[C@@H]1CC=CC[C@@H](c2ccccc2)NC(=O)[C@@H](Cc2ccccc2)N(C)C(=O)c2ccccc2O1` (mixture of isomers), the activation was 0.0795% (inactive).
In the case of `O=C([C@@H]1[C@@H](CO)[C@@H]2Cn3c(ccc(C4=CCCC4)c3=O)[C@H]1N2C(=O)c1ccncc1)N1CCCCC1`, the activation is reported as 0.116% (inactive).
In the case of `C[C@H](CO)N1C[C@H](C)[C@H](CN(C)Cc2ccncc2)Oc2ccc(NS(=O)(=O)c3cn(C)cn3)cc2C1=O`, the activation is reported as -0.119% (inactive).
In the case of `COc1ccc2c3c(n(C)c2c1)[C@H](CO)NCC31CN(S(=O)(=O)c2cccc(C)c2)C1`, the activation is reported as 0.887% (inactive).
In the case of `CN(C)CC(=O)N[C@@H]1CC[C@H](CC(=O)O)O[C@H]1CO`, the activation is reported as -0.0755% (inactive).
With `CO[C@@H]1CN(C)C(=O)c2cc(NC(=O)NC3CCCC3)ccc2OC[C@H](C)NC[C@H]1C` the activation was 0.41% (inactive).
For `COc1ccc(S(=O)(=O)Nc2ccc3c(c2)C(=O)N([C@@H](C)CO)C[C@H](C)[C@@H](CN(C)C(=O)c2ccccc2)OCCCC[C@H](C)O3)cc1`, the activation was 0.072% (inactive).
In the case of `CCCNC(=O)C[C@H]1C[C@@H]2c3cc(NC(=O)COC)ccc3O[C@@H]2[C@@H](CO)O1`, the activation is reported as -0.017% (inactive).
For `C[C@@H]1CN([C@@H](C)CO)C(=O)CCCn2cc(nn2)CO[C@@H]1CN(C)S(=O)(=O)c1cccc(F)c1`, the activation was -0.223% (inactive).
For `CCCN(C)C[C@@H]1Oc2ncc(C#Cc3ccccc3)cc2C(=O)N([C@H](C)CO)C[C@@H]1C`, the activation was -0.009% (inactive).
With `O=C(C[C@H]1C[C@H]2c3cc(NC(=O)Nc4ccc(C(F)(F)F)cc4)ccc3O[C@H]2[C@@H](CO)O1)NCc1cccnc1` the activation was 0.387% (inactive).
With `CO[C@@H]1CN(C)C(=O)c2cc(NC(=O)Nc3ccccc3F)ccc2OC[C@H](C)NC[C@H]1C` the activation was -0.018% (inactive).
In the case of `C[C@@H](O)C#Cc1ccc([C@@H]2[C@@H](CO)N3CCCCN(C(=O)c4ccc(F)cc4)C[C@@H]23)cc1`, the activation is reported as 0.907% (inactive).
For `O=C(CC1CC1)N1[C@@H](CO)[C@H](c2ccccc2)C12CN(Cc1cccnc1)C2`, the activation was 0.0215% (inactive).
With `Cc1ccccc1S(=O)(=O)N1C[C@H](O)COC[C@H]2O[C@H](CC(=O)N3CCCCC3)CC[C@@H]21` the activation was 0.037% (inactive).
With `CCC(=O)NC[C@H]1[C@@H](c2ccc(C3=CCCC3)cc2)[C@@H](CO)N1C(=O)C1CC1` the activation was -0.043% (inactive).
For `Cc1ccc(S(=O)(=O)N2C[C@H](O)COC[C@@H]3O[C@H](CC(=O)N[C@H]4CCN(Cc5ccccc5)C4)CC[C@H]32)cc1`, the activation was 0.108% (inactive).
For `C[C@@H]1CN([C@H](C)CO)C(=O)c2cc(-c3ccccc3F)cnc2O[C@H]1CN(C)C(=O)CN(C)C`, the activation was 3.17% (inactive).
With `CCC(=O)N1CC2(CCN(Cc3ccc(Cl)cc3)CC2)c2c(n(C)c3cc(OC)ccc23)[C@@H]1CO` the activation was 0.134% (inactive).
In the case of `C[C@H](CO)N1C[C@H](C)[C@@H](CN(C)S(C)(=O)=O)Oc2ccc(NC(=O)Nc3ccc4c(c3)OCO4)cc2CC1=O`, the activation is reported as 0.005% (inactive).
In the case of `C/C=C/c1ccc([C@@H]2[C@H](CO)N(CC3CCOCC3)C23CN(S(=O)(=O)CC)C3)cc1`, the activation is reported as 0.064% (inactive).
For `CC(C)CC#Cc1cnc2c(c1)C(=O)N([C@H](C)CO)C[C@H](C)[C@H](CN(C)CC1CCOCC1)O2`, the activation was 0.516% (inactive).
For `COc1cccc(-c2ccc([C@@H]3[C@H]4CN(C(=O)c5cccnc5)CC(=O)N4[C@H]3CO)cc2)c1`, the activation was 0.076% (inactive).
With `Cc1ccccc1CN(C)C[C@H]1OCc2cn(nn2)CCCC(=O)N([C@@H](C)CO)C[C@H]1C` the activation was 0.238% (inactive).
With `CO[C@H]1CN(C)C(=O)c2cc(NS(C)(=O)=O)ccc2OC[C@@H](C)N(C)C[C@@H]1C` the activation was -0.465% (inactive).
In the case of `N#C[C@@H]1[C@H](c2ccccc2-c2cccc(F)c2)[C@@H](CO)N1C(=O)C1CCCC1`, the activation is reported as 0.007% (inactive).
In the case of `CCS(=O)(=O)N1[C@H](CO)[C@@H](c2ccccc2)C12CN(C(=O)c1ccccc1F)C2`, the activation is reported as 0.139% (inactive).
For `O=C(NC1Cc2ccccc2C1)[C@H]1[C@H](CO)[C@H]2Cn3c(ccc(C4=CCCCC4)c3=O)[C@H]2N1CC1CC1`, the activation was 0.397% (inactive).
With `COc1ccc(S(=O)(=O)Nc2ccc3c(c2)CC(=O)N([C@@H](C)CO)C[C@@H](C)[C@H](CN(C)S(=O)(=O)c2ccccc2)O3)cc1` the activation was 0.178% (inactive).
For `O=C(NC1CCCC1)N1CC(=O)N2[C@H](C1)[C@H](c1ccc(/C=C/c3ccccc3)cc1)[C@@H]2CO`, the activation was 0.335% (inactive).
In the case of `O=C(c1cccc(F)c1)N1CC[C@@H]2[C@H](CO)Nc3ccc(C#Cc4ccccc4)cc3[C@@H]21`, the activation is reported as 0.0425% (inactive).
In the case of `CN1CCN(C(=O)C[C@@H]2CC[C@@H]3[C@H](COC[C@H](O)CN3CC3CCOCC3)O2)CC1`, the activation is reported as 0.0745% (inactive).
For `CCc1nc2ccc(C(=O)N3CCN(c4cccc(Cl)c4)CC3)cc2nc1CC`, the activation was 0.143% (inactive).
In the case of `C[C@@H]1CN([C@@H](C)CO)C(=O)c2cc(NC(=O)Nc3cccc4ccccc34)ccc2O[C@@H](C)CCCCO[C@@H]1CN(C)S(=O)(=O)c1ccc(Cl)cc1`, the activation is reported as 0.307% (inactive).
In the case of `C[C@H]1CN([C@@H](C)CO)C(=O)c2cc(C3=CCCC3)cnc2O[C@H]1CN(C)Cc1ccccc1C(=O)O`, the activation is reported as -0.072% (inactive).
With `C[C@@H](NC(=O)[C@H]1[C@H](CO)[C@H]2Cn3c(cccc3=O)[C@@H]1N2Cc1cccnc1)c1ccccc1` the activation was 0.133% (inactive).
In the case of `O=C(N[C@@H]1CC[C@H](CCn2cc(C3CC3)nn2)O[C@H]1CO)c1cccnc1`, the activation is reported as -0.107% (inactive).
In the case of `C/C=C/c1ccc2c(c1)O[C@H](CN(C)C(=O)Cc1cccnc1)[C@@H](C)CN([C@H](C)CO)S2(=O)=O`, the activation is reported as 0.77% (inactive).
